{"source": "paper PMC10092158", "about": "(The British Journal of Dermatology, 2022)", "format_in_all_cases": "in vivo, human", "key": {"[1]": {"system": "participants with mild‐to‐moderate AD", "procedure,_shortened": "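Adults and children with mild-to-moderate AD (IGA 2–3, 2–20% BSA, EASI 3–21) were randomized equally to eight arms for 6 weeks. QD arms were vehicle, 0·1% (1 mg g–1), 0·3%, 1·0% or 3·0% cream; BID arms were vehicle, 0·3% or 1%. Application was to all affected areas except hair-bearing scalp. Read-outs were POEM at weeks 1, 2 and 6 and weekly PP-NRS averages, analysed by ANCOVA or MMRM.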"}, "[2]": {"system": "participants with mild‐to‐moderate AD", "assay": "Phase IIb study: safety and tolerability", "procedure,_shortened": "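Safety data came from randomized participants treated for 6 weeks with vehicle or cream (QD 0·1–3·0%, or BID 0·3%/1%). Measures were treatment-emergent adverse events coded by System Organ Class, discontinuations due to TEAEs, vital signs, laboratory tests (haematology, creatine kinase, liver function) and ECGs. All were summarized descriptively.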"}, "[3]": {"assay": "Phase IIb study: plasma concentrations of brepocitinib", "conditions": "topical cream, all dose groups; lower limit of quantification 0·200 ng mL^–1", "procedure,_shortened": "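Blood was drawn pre-dose at baseline and at weeks 1, 2, 3, 4 and 6, each at the same interval after application, during 6 weeks of topical cream given QD (0·1–3·0%) or BID (0·3%, 1%). Plasma brepocitinib was quantified against an LLOQ of 0·200 ng mL–1 and summarized as median concentration per dose group.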"}}, "note": "“Also recorded” adds a separate entry of the source.", "data": [{"smiles": "Cn1cc(Nc2nccc(N3C[C@H]4CC[C@@H](C3)N4C(=O)[C@@H]3CC3(F)F)n2)cn1", "note": "[brepocitinib]", "values": [{"measurement": "Percentage change from baseline in EASI score compared with respective vehicle", "setting": "[1]; 1% QD, 3% QD and 1% BID groups, week 1 and all subsequent time points", "result": "significantly greater percentage changes from baseline in EASI score"}, {"measurement": "Onset of clinically relevant reductions in pruritus", "setting": "[1]; 24 h after the first administration", "result": "as early as day 2"}, {"measurement": "Change from baseline in POEM at week 6 vs. vehicle", "setting": "[1]; all brepocitinib groups", "result": "significantly different from vehicle"}, {"measurement": "Discontinued from study due to TEAE, participants", "setting": "[2]; 0·1% QD (N = 37)", "result": "2 (5·4) n (%)"}, {"measurement": "Nasopharyngitis (TEAE), participants", "setting": "[2]; 0·1% QD (N = 37)", "result": "2 (5·4) n (%)"}, {"measurement": "Severe TEAEs, participants", "setting": "[2]; 0·1% QD (N = 37)", "result": "0 n (%)"}, {"measurement": "TEAEs, all causalities, participants", "setting": "[2]; 0·1% QD (N = 37)", "result": "17 (45·9) n (%)"}, {"measurement": "Treatment‐emergent SAEs, participants", "setting": "[2]; 0·1% QD (N = 37)", "result": "0 n (%)"}, {"measurement": "Worsening of AD (TEAE), participants", "setting": "[2]; 0·1% QD (N = 37)", "result": "3 (8·1) n (%)"}, {"measurement": "Cases of creatine kinase elevation (≥ 2–3× the upper limit of normal)", "setting": "[2]; 0·1% QD and 0·3% QD groups, not deemed treatment‐related", "result": "one participant each"}, {"measurement": "Discontinued from study due to TEAE, participants", "setting": "[2]; 0·3% BID (N = 36)", "result": "1 (2·8) n (%)"}, {"measurement": "Nasopharyngitis (TEAE), participants", "setting": "[2]; 0·3% BID (N = 36)", "result": "2 (5·6) n (%)"}, {"measurement": "Severe TEAEs, participants", "setting": "[2]; 0·3% BID (N = 36)", "result": "1 (2·8) n (%)"}, {"measurement": "TEAEs, all causalities, participants", "setting": "[2]; 0·3% BID (N = 36)", "result": "9 (25·0) n (%)"}, {"measurement": "Treatment‐emergent SAEs, participants", "setting": "[2]; 0·3% BID (N = 36)", "result": "0 n (%)"}, {"measurement": "Worsening of AD (TEAE), participants", "setting": "[2]; 0·3% BID (N = 36)", "result": "0 n (%)"}, {"measurement": "Discontinued from study due to TEAE, participants", "setting": "[2]; 0·3% QD (N = 36)", "result": "1 (2·8) n (%)"}, {"measurement": "Nasopharyngitis (TEAE), participants", "setting": "[2]; 0·3% QD (N = 36)", "result": "2 (5·6) n (%)"}, {"measurement": "Severe TEAEs, participants", "setting": "[2]; 0·3% QD (N = 36)", "result": "0 n (%)"}, {"measurement": "TEAEs, all causalities, participants", "setting": "[2]; 0·3% QD (N = 36)", "result": "11 (30·6) n (%)"}, {"measurement": "Treatment‐emergent SAEs, participants", "setting": "[2]; 0·3% QD (N = 36)", "result": "0 n (%)"}, {"measurement": "Worsening of AD (TEAE), participants", "setting": "[2]; 0·3% QD (N = 36)", "result": "1 (2·8) n (%)"}, {"measurement": "Discontinued from study due to TEAE, participants", "setting": "[2]; 1.0% QD (N = 37)", "result": "2 (5·4) n (%)"}, {"measurement": "Nasopharyngitis (TEAE), participants", "setting": "[2]; 1.0% QD (N = 37)", "result": "3 (8·1) n (%)"}, {"measurement": "Severe TEAEs, participants", "setting": "[2]; 1.0% QD (N = 37)", "result": "0 n (%)"}, {"measurement": "TEAEs, all causalities, participants", "setting": "[2]; 1.0% QD (N = 37)", "result": "12 (32·4) n (%)"}, {"measurement": "Treatment‐emergent SAEs, participants", "setting": "[2]; 1.0% QD (N = 37)", "result": "0 n (%)"}, {"measurement": "Worsening of AD (TEAE), participants", "setting": "[2]; 1.0% QD (N = 37)", "result": "0 n (%)"}, {"measurement": "Discontinued from study due to TEAE, participants", "setting": "[2]; 1·0% BID (N = 37)", "result": "0 n (%)"}, {"measurement": "Nasopharyngitis (TEAE), participants", "setting": "[2]; 1·0% BID (N = 37)", "result": "2 (5·4) n (%)"}, {"measurement": "Severe TEAEs, participants", "setting": "[2]; 1·0% BID (N = 37)", "result": "0 n (%)"}, {"measurement": "TEAEs, all causalities, participants", "setting": "[2]; 1·0% BID (N = 37)", "result": "14 (37·8) n (%)"}, {"measurement": "Treatment‐emergent SAEs, participants", "setting": "[2]; 1·0% BID (N = 37)", "result": "0 n (%)"}, {"measurement": "Worsening of AD (TEAE), participants", "setting": "[2]; 1·0% BID (N = 37)", "result": "2 (5·4) n (%)"}, {"measurement": "Discontinued from study due to TEAE, participants", "setting": "[2]; 3·0% QD (N = 36)", "result": "2 (5·6) n (%)"}, {"measurement": "Nasopharyngitis (TEAE), participants", "setting": "[2]; 3·0% QD (N = 36)", "result": "4 (11·1) n (%)"}, {"measurement": "Severe TEAEs, participants", "setting": "[2]; 3·0% QD (N = 36)", "result": "0 n (%)"}, {"measurement": "TEAEs, all causalities, participants", "setting": "[2]; 3·0% QD (N = 36)", "result": "10 (27·8) n (%)"}, {"measurement": "Treatment‐emergent SAEs, participants", "setting": "[2]; 3·0% QD (N = 36)", "result": "0 n (%)"}, {"measurement": "Worsening of AD (TEAE), participants", "setting": "[2]; 3·0% QD (N = 36)", "result": "1 (2·8) n (%)"}, {"measurement": "Discontinuations due to TEAEs in SOC skin and subcutaneous tissue disorders", "setting": "[2]; all brepocitinib groups together", "result": 4, "unit": "n"}, {"measurement": "Trends in haemoglobin, platelet, lymphocyte or neutrophil counts or creatine kinase levels", "setting": "[2]; all groups", "result": "no clinically significant trends"}, {"measurement": "Serious AEs or deaths", "setting": "[2]; all groups, 6 weeks treatment", "result": "no serious AEs or deaths; also recorded: no serious TEAEs or deaths"}, {"measurement": "Plasma brepocitinib concentrations", "setting": "[3]", "result": "low and highly variable"}]}]}
